Measurements: ChEMBL document CHEMBL1687930 (J Med Chem, 2011)
Calls of active or inactive are those of the source. The calls are words filed in the database; no cut-off is given here.

Columns and labels:
[1] = Growth inhibition of dog MDCK2-MDR1 cells overexpressing human P-glycoprotein; format: functional; conditions: Canis lupus familiaris, MDCK-II
How it was run: (§1)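 Parental lines (MDCKII, LLC-PK1) and matched Pgp-overexpressing lines (MDCKII-MDR1, about 500-fold Pgp; L-MDR1, about 25000-fold Pgp) were tested with and without the Pgp inhibitor LY335979. Each experiment was run at least in triplicate, with 8 wells per concentration. GI50 came from a nonlinear four-parameter sigmoidal concentration-response fit.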

[2] = Growth inhibition of dog MDCK2-MDR1 cells overexpressing human P-glycoprotein in presence of P-glycoprotein inhibitor LY335979; format: functional; conditions: Canis lupus familiaris, MDCK-II; how it was run: as §1
LLC-PK1 [3] = assay: Growth inhibition of pig LLC-PK1 cells in presence of P-glycoprotein inhibitor LY335979; format: functional; conditions: Sus scrofa; how it was run: as §1
[4] = Growth inhibition of pig L-MDR1 cells overexpressing human P-glycoprotein; format: functional; conditions: Sus scrofa; how it was run: as §1
[5] = target: T1, Kinesin-like protein KIF11 (Homo sapiens, UniProt P52732); assay: Inhibition of untagged human Eg5 basal ATPase activity; conditions: read-out: Ki(app)
T1 sequence (P52732 whole entry): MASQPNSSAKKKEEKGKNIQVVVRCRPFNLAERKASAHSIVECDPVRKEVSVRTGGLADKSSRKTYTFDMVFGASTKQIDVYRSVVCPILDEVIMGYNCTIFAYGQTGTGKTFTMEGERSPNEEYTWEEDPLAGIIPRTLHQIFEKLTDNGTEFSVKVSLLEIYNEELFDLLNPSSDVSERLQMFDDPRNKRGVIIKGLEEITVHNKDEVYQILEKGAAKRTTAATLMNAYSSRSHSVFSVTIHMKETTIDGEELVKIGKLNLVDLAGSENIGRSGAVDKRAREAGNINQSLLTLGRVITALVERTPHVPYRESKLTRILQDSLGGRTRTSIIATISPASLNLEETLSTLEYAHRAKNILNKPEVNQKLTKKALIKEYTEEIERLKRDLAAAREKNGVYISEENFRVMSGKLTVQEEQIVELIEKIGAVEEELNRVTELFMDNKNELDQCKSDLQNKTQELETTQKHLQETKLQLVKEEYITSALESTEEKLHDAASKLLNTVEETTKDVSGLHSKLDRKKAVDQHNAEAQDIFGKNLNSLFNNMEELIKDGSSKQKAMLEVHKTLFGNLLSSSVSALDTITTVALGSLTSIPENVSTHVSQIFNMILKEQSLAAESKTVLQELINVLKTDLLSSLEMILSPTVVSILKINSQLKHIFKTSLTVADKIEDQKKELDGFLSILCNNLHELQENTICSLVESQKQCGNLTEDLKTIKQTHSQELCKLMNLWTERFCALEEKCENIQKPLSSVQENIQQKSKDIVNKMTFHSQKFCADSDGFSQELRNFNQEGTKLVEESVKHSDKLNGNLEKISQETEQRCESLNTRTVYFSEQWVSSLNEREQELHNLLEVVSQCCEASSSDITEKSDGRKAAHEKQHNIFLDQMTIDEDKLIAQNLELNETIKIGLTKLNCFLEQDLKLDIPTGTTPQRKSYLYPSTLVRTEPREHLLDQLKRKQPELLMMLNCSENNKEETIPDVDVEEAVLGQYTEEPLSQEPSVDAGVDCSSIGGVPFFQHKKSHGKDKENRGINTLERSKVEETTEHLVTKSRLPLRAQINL

LLC-PK1 [6] = assay: Growth inhibition of pig LLC-PK1 cells; format: functional; conditions: Sus scrofa; how it was run: as §1
MDCK-II = assay: Ratio of GI50 for dog MDCK2-MDR1 cells overexpressing human P-glycoprotein to GI50 for dog MDCK2 cells; format: functional, Canis lupus familiaris
[7] = Growth inhibition of dog MDCK2 cells; format: functional; conditions: Canis lupus familiaris, MDCK-II; how it was run: as §1
[8] = Growth inhibition of pig L-MDR1 cells overexpressing human P-glycoprotein in presence of P-glycoprotein inhibitor LY335979; format: functional; conditions: Sus scrofa; how it was run: as §1
[9] = target: T1, Kinesin-like protein KIF11; assay: Inhibition of untagged human Eg5 microtubule-stimulated ATPase activity
LLC-PK1 [10] = assay: Ratio of GI50 for pig L-MDR1 cells overexpressing human P-glycoprotein to GI50 for pig LLC-PK1 cells; format: functional, Sus scrofa
How it was run: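 MDR ratio is the GI50 in L-MDR1 cells (Pgp-overexpressing) divided by the GI50 in parental LLC-PK1 cells. Each GI50 came from growth inhibition run at least in triplicate, with 8 wells per concentration, fitted by a four-parameter sigmoidal model.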

[11] = Growth inhibition of dog MDCK2 cells in presence of P-glycoprotein inhibitor LY335979; format: functional; conditions: Canis lupus familiaris, MDCK-II; how it was run: as §1
[12] = target: T2, Kinesin-like protein KIF11 (Homo sapiens) (UniProt P52732); assay: Inhibition of untagged human Eg5 basal ATPase activity
T2 sequence (whole entry): T1 sequence (P52732 whole entry)

[13] = target: T2, Kinesin-like protein KIF11 (Homo sapiens); assay: Inhibition of untagged human Eg5 microtubule-stimulated ATPase activity
[14] = target: T2, Kinesin-like protein KIF11 (Homo sapiens); assay: Binding affinity to Eg5 at 2 mM by crystallography

Structure (SMILES) | GI50 [1] | GI50 [2] | GI50 (LLC-PK1 [3]) | GI50 [4] | Ki [5] | GI50 (LLC-PK1 [6]) | RatioGI50 (MDCK-II) | GI50 [7] | GI50 [8] | IC50 [9] | RatioGI50 (LLC-PK1 [10]) | GI50 [11] | inhibition [12] | inhibition [13] | Activity [14]
CSc1ccc(C(SC[C@H](N)C(=O)O)(c2ccccc2)c2ccccc2)cc1 | 410 nM | 210 nM | 300 nM | 11800 nM | < 50 nM | 340 nM | 3.7 | 110 nM | 670 nM | 21.8 nM | 35.1 | 110 nM | – | – | –
CN(C)[C@@H](CSC(c1ccccc1)(c1ccccc1)c1ccccc1)C(=O)O | – | – | – | – | – | – | – | – | – | – | – | – | inactive | inactive | –
N[C@@H](CSC(c1ccccc1)(c1ccccc1)c1ccc(Cl)cc1)C(=O)O | 560 nM | 270 nM | 2450 nM | 6210 nM | < 50 nM | 2110 nM | 2 | 280 nM | 1610 nM | 53.3 nM | 2.9 | 330 nM | – | – | Active
N[C@@H](CSC(c1ccccc1)(c1ccccc1)c1ccc(C(F)(F)F)cc1)C(=O)O | 670 nM | 270 nM | 510 nM | 8020 nM | < 50 nM | 1000 nM | 2.1 | 320 nM | 1020 nM | 116 nM | 8 | 330 nM | – | – | –
N[C@@H](CSC(c1ccccc1)(c1ccccc1)c1ccc2ccccc2c1)C(=O)O | 190 nM | 50 nM | 180 nM | 6180 nM | < 50 nM | 160 nM | 3.1 | 60 nM | 290 nM | 16.3 nM | 38.6 | 70 nM | – | – | –
N[C@@H](CSC(c1ccccc1)(c1ccccc1)c1ccc(I)cc1)C(=O)O | 330 nM | 180 nM | 440 nM | 9170 nM | < 50 nM | 330 nM | 3.4 | 100 nM | 610 nM | 19.3 nM | 27.6 | 110 nM | – | – | –
CC[C@]1(O)C[C@H]2CN(CCc3c([nH]c4ccccc34)[C@@](C(=O)OC)(c3cc4c(cc3OC)N(C=O)[C@H]3[C@@](O)(C(=O)OC)[C@H](OC(C)=O)[C@]5(CC)C=CCN6CC[C@]43[C@@H]65)C2)C1 [VINCRISTINE] | 107000 nM | 340 nM | – | 2100 nM | – | 30 nM | 40.3 | 2650 nM | – | – | 70 | 430 nM | – | – | –
CC(C)(C)c1ccc(C(SC[C@H](N)C(=O)O)(c2ccccc2)c2ccccc2)cc1 | 19500 nM | 3010 nM | 5410 nM | – | 429 nM | 4280 nM | 6.8 | 2860 nM | 13500 nM | 1240 nM | >12.5 | 2480 nM | – | – | –
N[C@@H](CSC(c1ccccc1)(c1ccccc1)c1ccc(Br)cc1)C(=O)O | 670 nM | 210 nM | 2120 nM | 6780 nM | < 50 nM | 3200 nM | 2.7 | 250 nM | 2350 nM | 26.8 nM | 2.1 | 250 nM | – | – | –
N[C@@H](CSC(c1ccccc1)(c1ccccc1)c1ccc(-c2ccccc2)cc1)C(=O)O | 68500 nM | 24500 nM | 75600 nM | – | 1350 nM | 77800 nM | 3 | 22700 nM | 110000 nM | 1970 nM | – | 20000 nM | – | – | –
N[C@H](CSC(c1ccccc1)(c1ccccc1)c1ccccc1)C(=O)O | 3150 nM | 780 nM | 1070 nM | 36600 nM | – | 940 nM | – | 610 nM | 4460 nM | – | – | 920 nM | – | – | –
COc1ccc(C(SC[C@H](N)C(=O)O)(c2ccccc2)c2ccccc2)cc1 | 540 nM | 80 nM | 2050 nM | 6910 nM | – | 1660 nM | – | 220 nM | 1650 nM | – | – | 240 nM | – | – | –
CCC(C)C(SC[C@H](N)C(=O)O)(c1ccccc1)c1ccccc1 (mixture of isomers) | – | – | – | – | – | – | – | – | – | 549 nM | – | – | – | – | Active
CCc1ccc(C(SC[C@H](N)C(=O)O)(c2ccccc2)c2ccccc2)cc1 | 560 nM | 170 nM | 300 nM | 10800 nM | < 50 nM | 340 nM | 2.4 | 230 nM | 160 nM | 55.4 nM | 31.8 | 290 nM | – | – | –
CCC(CC)C(SC[C@H](N)C(=O)O)(c1ccccc1)c1ccccc1 | – | – | – | – | 302 nM | – | – | – | – | 1630 nM | – | – | – | – | –
CCCCC(SC[C@H](N)C(=O)O)(c1ccccc1)c1ccccc1 | – | – | – | – | < 50 nM | – | – | – | – | 319 nM | – | – | – | – | –
CCCc1ccc(C(SC[C@H](N)C(=O)O)(c2ccccc2)c2ccccc2)cc1 | 1680 nM | 630 nM | 1100 nM | 37600 nM | < 50 nM | 1950 nM | 2.5 | 680 nM | 1760 nM | 85.9 nM | 19.3 | 710 nM | – | – | –
N[C@@H](CSC(c1ccccc1)(c1ccccc1)c1cccs1)C(=O)O | – | – | – | – | 58300 nM | – | – | – | – | 41700 nM | – | – | – | – | –
N[C@@H](CSC(c1ccccc1)(c1ccccc1)c1ccccc1)C(=O)O [S-TRITYL-L-CYSTEINE] | 2300 nM | 580 nM | 1110 nM | 33000 nM | – | 1060 nM | – | 860 nM | 3020 nM | – | – | 890 nM | – | – | –
NC(CSC(c1ccccc1)(c1ccccc1)c1ccc(C(=O)O)cc1)C(=O)O (stereo not given) | – | – | – | – | 2540 nM | – | – | – | – | 14100 nM | – | – | – | – | –
Cc1ccc(C(SC[C@H](N)C(=O)O)(c2ccccc2)c2ccccc2)cc1 | 350 nM | 120 nM | 1180 nM | 3830 nM | < 50 nM | 1050 nM | 3.8 | 90 nM | 490 nM | 61.7 nM | 3.7 | 80 nM | – | – | –
CC(C)c1ccc(C(SC[C@H](N)C(=O)O)(c2ccccc2)c2ccccc2)cc1 | 2750 nM | 880 nM | 1510 nM | 36700 nM | < 50 nM | 1050 nM | 3.5 | 780 nM | 1050 nM | 144 nM | 34.8 | 840 nM | – | – | –
N[C@@H](CSC(c1ccccc1)(c1ccccc1)c1ccc(C2CCCCC2)cc1)C(=O)O | 50800 nM | 17900 nM | 64900 nM | – | 3260 nM | 47900 nM | 2.1 | 24300 nM | 56800 nM | 1580 nM | – | 17600 nM | – | – | –
CCCCc1ccc(C(SC[C@H](N)C(=O)O)(c2ccccc2)c2ccccc2)cc1 | – | – | – | – | 84.2 nM | – | – | – | – | 93.3 nM | – | – | – | – | –
CC(C)C(SC[C@H](N)C(=O)O)(c1ccccc1)c1ccccc1 | – | – | – | – | 175 nM | – | – | – | – | 1150 nM | – | – | – | – | –
